How the values were obtained:
[1] = system: Human immunodeficiency virus 2; experiment: Antiviral activity against Human immunodeficiency virus type 2 (ISOLATE ROD) after 13 months; assay type: functional, organism-based; settings: Human immunodeficiency virus 2, ISOLATE ROD
In short: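 Reference strain ROD was tested in the ANRS PBMC assay alongside the clinical isolates, and the 50% inhibitory concentration (IC50) was reported.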

[2] = system: Human immunodeficiency virus 2; experiment: Antiviral activity against HIV 2 subtype A clinical isolate expressing 14H-60K/N-65E protease gene sequence from HIV2 infected patient plasma and PBMC obtained before compound treatment measured after 13 months; assay type: functional, organism-based; settings: Human immunodeficiency virus 2, subtype A
In short: (§1)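 Virus isolated by PBMC coculture from patient samples taken before (T0) or during (T1, T2) protease inhibitor exposure, with protease genes sequenced from plasma and PBMC isolates. Susceptibility was tested in the ANRS PBMC assay, and the 50% inhibitory concentration (IC50) was reported.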

[3] = system: Human immunodeficiency virus 2; experiment: Antiviral activity against HIV 2 subtype B clinical isolate expressing 14Y-61N-99L protease gene sequence from HIV2 infected patient plasma and PBMC obtained before compound treatment measured after 13 months; assay type: functional, organism-based; settings: Human immunodeficiency virus 2, subtype B\r\n; in short: as §1
[4] = system: Human immunodeficiency virus 2; experiment: Antiviral activity against HIV 2 subtype A clinical isolate expressing 14H-40D-70K-72R/K-91T/S protease gene sequence from HIV2 infected patient plasma and PBMC obtained before compound treatment measured after 13 months; assay type: functional, organism-based; settings: Human immunodeficiency virus 2, subtype A; in short: as §1
[5] = system: Human immunodeficiency virus 2; experiment: Antiviral activity against HIV 2 subtype A clinical isolate expressing 14H-17D-43T-68N/D protease gene sequence from HIV2 infected patient plasma and PBMC obtained before compound treatment measured after 13 months; assay type: functional, organism-based; settings: Human immunodeficiency virus 2, subtype A; in short: as §1
[6] = system: Human immunodeficiency virus 2; experiment: Antiviral activity against HIV 2 subtype A clinical isolate expressing 10V/I-40D-43I-56V-70K-82F-84V-89V-90M protease gene sequence from HIV2 infected patient plasma and PBMC obtained at T2 during compound treatment measured after 3 months; assay type: functional, organism-based; settings: Human immunodeficiency virus 2, subtype A; in short: as §1
[7] = system: Human immunodeficiency virus 2; experiment: Antiviral activity against HIV 2 subtype A clinical isolate expressing 10I-17D-40D-43I-46V-66V/A-70R/K protease gene sequence from HIV2 infected patient plasma and PBMC obtained before compound treatment measured after 13 months; assay type: functional, organism-based; settings: Human immunodeficiency virus 2, subtype A; in short: as §1
[8] = system: Human immunodeficiency virus 2; experiment: Antiviral activity against HIV 2 subtype A clinical isolate expressing 10I-17D-40D-43I-45K/R-46V-54M-64I/V-69K/R-71V/I-90M protease gene sequence from HIV2 infected patient plasma and PBMC obtained at T1 during compound treatment measured after 13 months; assay type: functional, organism-based; settings: Human immunodeficiency virus 2, subtype A; in short: as §1
[9] = system: Human immunodeficiency virus 2; experiment: Antiviral activity against HIV 2 subtype A clinical isolate expressing 5L/F-14Y/H-17G/D-43T-54I/M-62V/A-70R/K-71I protease gene sequence from HIV2 infected patient plasma and PBMC obtained at T1 during compound treatment measured after 13 months; assay type: functional, organism-based; settings: Human immunodeficiency virus 2, subtype A; in short: as §1
[10] = Antiviral activity against Human immunodeficiency virus type 1 (BRU ISOLATE) after […]; assay type: functional; settings: Human immunodeficiency virus 1
[11] = system: Human immunodeficiency virus 2; experiment: Antiviral activity against HIV 2 subtype A clinical isolate expressing 10I-40D-43I-70K-82F-84V-85L-89V-90M-91T/L-98N/K protease gene sequence from HIV2 infected patient plasma and PBMC obtained at T1 during compound treatment measured after 13 months; assay type: functional, organism-based; settings: Human immunodeficiency virus 2, subtype A; in short: as §1
[12] = system: Human immunodeficiency virus 2; experiment: Antiviral activity against HIV 2 subtype B clinical isolate expressing 12T-14Y-19P-40N-41D-61N-62I-96S-99L protease gene sequence from HIV2 infected patient plasma and PBMC obtained before compound treatment measured after 13 months; assay type: functional, organism-based; settings: Human immunodeficiency virus 2, subtype B\r\n; in short: as §1
[13] = system: Human immunodeficiency virus 2; experiment: Antiviral activity against HIV 2 subtype B clinical isolate expressing 14Y-19P-33I-61N-71I-75M-84V-90M protease gene sequence from HIV2 infected patient plasma and PBMC obtained at T1 during compound treatment measured after 13 months; assay type: functional, organism-based; settings: Human immunodeficiency virus 2, subtype B\r\n; in short: as §1
[14] = system: Human immunodeficiency virus 2; experiment: Antiviral activity against HIV 2 subtype H expressing 10I-40P-41Y-60H-63N-70T-73G-89L-92E protease gene sequence from HIV2 infected patient plasma and PBMC obtained before compound treatment measured after 13 months; assay type: functional, organism-based; settings: Human immunodeficiency virus 2, subtype H; in short: as §1
[15] = system: Human immunodeficiency virus 2; experiment: Antiviral activity against HIV 2 subtype B clinical isolate expressing 14Y-19P-61N-64V-71I-90M-95I protease gene sequence from HIV2 infected patient plasma and PBMC obtained at T2 during compound treatment measured after 3 months; assay type: functional, organism-based; settings: Human immunodeficiency virus 2, subtype B\r\n; in short: as §1
[16] = system: Human immunodeficiency virus 2; experiment: Antiviral activity against HIV 2 subtype B clinical isolate expressing 12Q-14R-17G/D-19P-61N-62I-92A protease gene sequence from HIV2 infected patient plasma and PBMC obtained before compound treatment measured after 13 months; assay type: functional, organism-based; settings: Human immunodeficiency virus 2, subtype B\r\n; in short: as §1
[17] = system: Human immunodeficiency virus 2; experiment: Antiviral activity against HIV 2 subtype A clinical isolate expressing 54M-65E-71I-74N-90M protease gene sequence from HIV2 infected patient plasma and PBMC obtained at T1 during compound treatment measured after 13 months; assay type: functional, organism-based; settings: Human immunodeficiency virus 2, subtype A; in short: as §1
[18] = system: Human immunodeficiency virus 2; experiment: Antiviral activity against HIV 2 subtype H expressing 10I-34E-40P-41Y-60H-63N-70T-73G-82F-89L-92E protease gene sequence from HIV2 infected patient plasma and PBMC obtained at T1 during compound treatment measured after 13 months; assay type: functional, organism-based; settings: Human immunodeficiency virus 2, subtype H; in short: as §1

Work on `Cc1cccc(C)c1OCC(=O)N[C@@H](Cc1ccccc1)[C@@H](O)C[C@H](Cc1ccccc1)NC(=O)[C@H](C(C)C)N1CCCNC1=O` [LOPINAVIR] yielded an IC50 [1] of 20 nM, an IC90 [1] of 70 nM and an IC50 [2] of 40 nM. For the same compound, the IC90 [2] was 200 nM, the IC50 [3] was 40 nM and the IC90 [3] was 70 nM. For the same compound, the IC50 [4] was 20 nM, the IC90 [4] was 80 nM and the IC50 [5] was 30 nM. It also gave an IC90 [5] of 80 nM, an IC50 [6] of 100 nM and an IC90 [6] of 1100 nM. The IC50 [7] was 20 nM, the IC90 [7] was 200 nM and the IC50 [8] was 1700 nM. The IC90 [8] was 8500 nM, the IC50 [9] was 40 nM and the IC90 [9] was 400 nM. For the same compound, the IC50 [10] was 30 nM, the IC90 [10] was 100 nM and the IC50 [11] was 100 nM. It also gave an IC90 [11] of 800 nM, an IC50 [12] of 30 nM and an IC90 [12] of 100 nM. The IC50 [13] was 200 nM, the IC90 [13] was 1500 nM and the IC50 [14] was 60 nM. For the same compound, the IC90 [14] was 500 nM, the IC50 [15] was 100 nM and the IC90 [15] was 900 nM. For the same compound, the IC50 [16] was 20 nM, the IC90 [16] was 200 nM and the IC50 [17] was 400 nM. For the same compound, the IC90 [17] was 3300 nM, the IC50 [18] was 3200 nM and the IC90 [18] was 8700 nM.
`Cc1c(O)cccc1C(=O)N[C@@H](CSc1ccccc1)[C@H](O)CN1C[C@H]2CCCC[C@H]2C[C@H]1C(=O)NC(C)(C)C` [NELFINAVIR] showed an IC50 [1] of 50 nM, an IC90 [1] of 900 nM and an IC50 [2] of 60 nM. For the same compound, the IC90 [2] was 800 nM, the IC50 [3] was 200 nM and the IC90 [3] was 1000 nM. For the same compound, the IC50 [4] was 200 nM, the IC90 [4] was 400 nM and the IC50 [5] was 30 nM. The IC90 [5] was 300 nM, the IC50 [6] was 10000 nM and the IC90 [6] was 81000 nM. For the same compound, the IC50 [7] was 50 nM, the IC90 [7] was 400 nM and the IC50 [8] was 1200 nM. For the same compound, the IC90 [8] was 15000 nM, the IC50 [9] was 14000 nM and the IC90 [9] was 110000 nM. It also gave an IC50 [10] of 2 nM, an IC90 [10] of 100 nM and an IC50 [11] of over 17600 nM. It also gave an IC90 [11] of over 17600 nM, an IC50 [12] of 60 nM and an IC90 [12] of 200 nM. For the same compound, the IC50 [13] was 14000 nM, the IC90 [13] was 107000 nM and the IC50 [14] was 40 nM. It also gave an IC90 [14] of 300 nM, an IC50 [15] of over 17600 nM and an IC90 [15] of over 17600 nM. It also gave an IC50 [16] of 40 nM, an IC90 [16] of 800 nM and an IC50 [17] of 3800 nM. It also gave an IC90 [17] of 53000 nM, an IC50 [18] of 9000 nM and an IC90 [18] of 24000 nM.
`CC(C)(C)NC(=O)[C@@H]1C[C@@H]2CCCC[C@@H]2CN1C[C@@H](O)[C@H](Cc1ccccc1)NC(=O)[C@H](CC(N)=O)NC(=O)c1ccc2ccccc2n1` [SAQUINAVIR] gave an IC50 [1] of 10 nM, an IC90 [1] of 90 nM and an IC50 [2] of 5 nM. The IC90 [2] was 50 nM, the IC50 [3] was 14000 nM and the IC90 [3] was 82000 nM. The IC50 [4] was 5 nM, the IC90 [4] was 20 nM and the IC50 [5] was under 6 nM. For the same compound, the IC90 [5] was under 6 nM, the IC50 [6] was 22000 nM and the IC90 [6] was 180000 nM. For the same compound, the IC50 [7] was 2 nM, the IC90 [7] was 20 nM and the IC50 [8] was 90 nM. It also gave an IC90 [8] of 700 nM, an IC50 [9] of over 12500 nM and an IC90 [9] of over 12500 nM. For the same compound, the IC50 [10] was 10 nM, the IC90 [10] was 40 nM and the IC50 [11] was 6400 nM. The IC90 [11] was 51000 nM, the IC50 [12] was 7 nM and the IC90 [12] was 20 nM. The IC50 [13] was 8200 nM, the IC90 [13] was 65000 nM and the IC50 [14] was 30 nM. It also gave an IC90 [14] of 300 nM, an IC50 [15] of 6700 nM and an IC90 [15] of 52000 nM. For the same compound, the IC50 [16] was 60 nM, the IC90 [16] was 300 nM and the IC50 [17] was over 12500 nM. The IC90 [17] was over 12500 nM, the IC50 [18] was 7300 nM and the IC90 [18] was 31000 nM.
In the case of `CCC[C@@]1(CCc2ccccc2)CC(O)=C([C@H](CC)c2cccc(NS(=O)(=O)c3ccc(C(F)(F)F)cn3)c2)C(=O)O1` [TIPRANAVIR], the IC50 [1] is reported as 400 nM, the IC90 [1] is reported as 3500 nM and the IC50 [2] is reported as 300 nM. The IC90 [2] was 2500 nM, the IC50 [3] was 400 nM and the IC90 [3] was 1700 nM. For the same compound, the IC50 [4] was 400 nM, the IC90 [4] was 4200 nM and the IC50 [5] was 300 nM. The IC90 [5] was 2200 nM, the IC50 [6] was 4800 nM and the IC90 [6] was 29000 nM. The IC50 [7] was 300 nM, the IC90 [7] was 2700 nM and the IC50 [8] was 4100 nM. For the same compound, the IC90 [8] was 23000 nM, the IC50 [9] was 6700 nM and the IC90 [9] was 26000 nM. For the same compound, the IC50 [10] was 50 nM, the IC90 [10] was 400 nM and the IC50 [11] was 2800 nM. The IC90 [11] was 16000 nM, the IC50 [12] was 400 nM and the IC90 [12] was 3000 nM. It also gave an IC50 [13] of 4800 nM, an IC90 [13] of 17000 nM and an IC50 [14] of 400 nM. It also gave an IC90 [14] of 800 nM, an IC50 [15] of 4000 nM and an IC90 [15] of 12000 nM. The IC50 [16] was 300 nM, the IC90 [16] was 2600 nM and the IC50 [17] was 4700 nM. For the same compound, the IC90 [17] was 14000 nM, the IC50 [18] was 7300 nM and the IC90 [18] was 16000 nM.

From ChEMBL document CHEMBL1255304, “In vitro phenotypic susceptibility of human immunodeficiency virus type 2 clinical isolates to protease inhibitors” (Antimicrob Agents Chemother, 2008)
